Shown are actives, neighbours in structure and some others; about 4.5% of the full set was active somewhere.
UPR XBP1 act – activators of adaptive arm of unfolded protein response (XBP1); CHO-XBP1 luciferase reporter, IRE1-XBP1 UPR activation, luminescence; percent of tunicamycin response, DMSO as zero; AID 463104; 330,000 compounds, 0.33% hits; activation, % at 20 µM;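 active = versus positive control, 20 µM dose yields 30% or more activation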;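 note: 100% = tunicamycin at 10 µg/mL and 0% = DMSO only wells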
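Material: IRE1-XBP1 luciferase reporter CHO line / Quantity: one thousand reporter cells per well / Buffer or medium: F12 with 10% serum / Compound: 20 µM single concentration, DMSO 1% / Times: 6 h treatment, 37 °C / Detection: Steady-Glo luciferase glow luminescence, 10 min after reagent addition / Benchmarks: tunicamycin high, DMSO low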
CHOP inhibitor – blocks CHOP induction under ER stress | CHO-K1 CHOP-promoter luciferase, tunicamycin-induced, 15-18 h | inhibition, % at 10 µM | 220,000 compounds, 3.8% hits;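 active = compounds that reduced the stress-induced luciferase reporter signal by more than about 70% of percent inhibition, limit read from the data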;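 note: 0% = tunicamycin plus vehicle and 100% = wells without tunicamycin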
UPR CHOP act – apoptotic UPR (CHOP) activation | CHO-CHOP luciferase reporter, luminescence; percent of tunicamycin response over DMSO baseline | activation, % at 10 µM | 330,000 compounds, 0.34% hits | AID 449763;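 active = at 10 µM dose, activation of 40% or more, normalized to positive control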;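 note: 100% = tunicamycin at 10 µg/mL and 0% = DMSO alone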
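System: CHO-CHOP luciferase reporter cell line; amount: 500 cells/well; buffer or medium: F12 medium containing 10% fetal bovine serum; incubation: 6 h compound exposure at 37 °C after overnight seeding; measured by: luciferase luminescence after 10 min with Steady-Glo reagent; evaluation: % reporter activation, DMSO baseline versus tunicamycin full activation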
p97 ATPase inh – blocks human p97 ATPase activity. recombinant p97 ATPase, Kinase-Glo ATP luminescence, 3 h. inhibition, % at 8 µM. AID 1481. 220,000 compounds, 0.42% hits; in the data active = inhibition above about 15%;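 note: 0% = DMSO vehicle and 100% = wells lacking enzyme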
Target sequence (P55072 whole entry, looked up): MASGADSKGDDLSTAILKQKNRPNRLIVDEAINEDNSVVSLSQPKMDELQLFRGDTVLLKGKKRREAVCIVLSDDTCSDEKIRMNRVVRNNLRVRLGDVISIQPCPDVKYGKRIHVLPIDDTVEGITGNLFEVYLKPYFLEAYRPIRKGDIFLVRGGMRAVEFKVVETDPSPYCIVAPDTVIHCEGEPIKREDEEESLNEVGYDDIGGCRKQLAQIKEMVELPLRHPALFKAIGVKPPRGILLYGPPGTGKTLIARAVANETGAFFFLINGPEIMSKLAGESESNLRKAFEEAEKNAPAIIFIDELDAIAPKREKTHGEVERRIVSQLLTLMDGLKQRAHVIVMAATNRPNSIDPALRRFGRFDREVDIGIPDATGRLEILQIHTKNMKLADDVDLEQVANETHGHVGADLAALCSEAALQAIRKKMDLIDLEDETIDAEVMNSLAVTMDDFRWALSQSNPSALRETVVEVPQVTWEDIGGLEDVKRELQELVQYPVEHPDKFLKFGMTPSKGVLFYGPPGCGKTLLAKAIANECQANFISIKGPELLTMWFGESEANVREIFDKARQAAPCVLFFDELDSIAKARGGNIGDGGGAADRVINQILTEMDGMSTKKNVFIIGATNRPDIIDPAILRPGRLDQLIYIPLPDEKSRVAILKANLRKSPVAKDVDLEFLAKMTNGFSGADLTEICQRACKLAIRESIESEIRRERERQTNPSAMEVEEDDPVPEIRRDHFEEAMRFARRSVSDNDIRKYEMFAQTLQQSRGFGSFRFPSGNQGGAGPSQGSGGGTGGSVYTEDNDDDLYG
HCV NS3 hel inh – HCV NS3 helicase inhibition; NS3 helicase DNA unwinding, Cy5 molecular beacon fluorescence; inhibition, % at 10.9 µM; 290,000 compounds, 0.56% hits;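 active = inhibition above the mean of all tested compounds plus 3 SD, set per campaign, cut at about 35% in these data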;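 note: 0% = DMSO wells and 100% = thioflavine S control wells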
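System: NS3 helicase fragment of HCV / Schedule: 1 h at 25 °C / Control set: DMSO alone as 0% and 110 µM thioflavine S as 100% / Reagent: Cy5/quencher beacon DNA duplex and ATP to start / Technique: Cy5 fluorescence / Replication: singlicate / Evaluation: % inhibition of end-to-start signal ratio versus controls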
PfM18AAP inh-1 – PfM18AAP enzyme inhibition; 290,000 compounds, 1.2% hits; inhibition, % at 7.35 µM; recombinant PfM18AAP, H-Glu-NHMec fluorogenic cleavage;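 active = inhibition above the campaign mean inhibition over all tested compounds plus 3 SD, cut at about 28% in these data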;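 note: 0% = plate median of test compound wells and 100% = 2 mM ZnCl2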
PfM18AAP inh-2 – PfM18AAP inhibition, confirmation; shares compounds with PfM18AAP inh-1; recombinant PfM18AAP, H-Glu-NHMec fluorogenic cleavage; inhibition, % at 7.35 µM; 2,400 compounds, 28% hits; AID 2170;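 active = mean inhibition over replicate wells above the hit cutoff set for the earlier primary screen, cut at about 29% in these data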;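 note: 0% = median of test compound wells and 100% = 2 mM ZnCl2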
CTSL1 confirm – counter-screen for PFM18AAP inhibitors: confirmation of human cathepsin L inhibitors. 2,400 tested, under 10 active. AID 2178. shares compounds with PfM18AAP inh-1. purified cathepsin L1, Z-Leu-Arg-MCA fluorescence. inhibition, % at 5.96 µM;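 active = average inhibition across replicates above the hit cutoff set in the earlier primary screen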;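 note: 0% = median of test compound wells and 100% = Z-Phe-Ala-diazomethylketone 1 µM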
CHOP confirm – confirmation of CHOP induction inhibitors | 2,100 compounds, 45% hits | CHO-CHOP promoter luciferase reporter, tunicamycin-induced, luminescence | inhibition, % at 10 µM | shares compounds with CHOP inhibitor;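 active = mean of three repeat readings of reporter signal inhibition above a set limit, cut at about 70% in these data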;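 note: 0% = tunicamycin plus vehicle and 100% = wells lacking tunicamycin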
UPR CHOP confirm – apoptotic UPR (CHOP) activation, confirmed | shares compounds with UPR CHOP act | CHO-CHOP cells, CHOP-luciferase reporter luminescence; percent of tunicamycin response, DMSO as zero | activation, % at 10 µM | 1,000 compounds, 64% hits; in the data active = activation above about 33%;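 note: 0% = DMSO wells and 100% = tunicamycin 10 µg/mL wells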
An asterisk follows results filed as active; / = no result given.

SMILES	UPR XBP1 act	CHOP inhibitor	UPR CHOP act	p97 ATPase inh	HCV NS3 hel inh	PfM18AAP inh-1	PfM18AAP inh-2	CTSL1 confirm	CHOP confirm	others
O=C(COc1ccc(F)cc1)NN1C(=O)CSC1=S	2	15	1	-2	17	23	/	/	/
O=C(CNCc1ccccc1)NCCCN1CCCC1=O	-4	/	1	/	-10	-2	/	/	/
Cc1cc(C)c2c(=O)n(CC(=O)Nc3ccc(Cl)cc3)sc2n1	-1	104*	3	5	-4	57*	47*	7	18
COc1ccc(N2C(=O)CC(Sc3nnnn3-c3ccc(F)cc3)C2=O)cc1 (centres undefined)	-8	107*	4	8	5	-79	/	/	134*
COc1cc(/C=N/n2c(C)nc3ccccc3c2=O)cc(OC)c1O	0	/	1	/	5	7	/	/	/
Nc1nc(SCC(=O)c2c(N)n(C3CC3)c(=O)[nH]c2=O)n[nH]1	-3	/	-1	/	/	/	/	/	/
CCOC(=O)Cc1csc(NC(=O)NC2(C(F)(F)F)Oc3cc(Cl)c(Cl)cc3O2)n1	7	102*	-2	-5	1	94*	73*	-3	110*
COc1ccc(/C=C/C(=O)NC(=S)NNC(=O)c2cccnc2)cc1	-3	98*	0	3	1	6	/	/	77*
COc1ccc2c(c1O)-c1ccccc1CCN(C)C2	3	3	0	-3	7	3	/	/	/
CCOC(=O)c1[nH]c(C)c(C(=O)OCC)c1C	8	-3	2	-5	-7	-13	/	/	/
O=c1[nH]sc2ccccc12	/	97*	/	4	-1	50*	30*	2	-63
CCCCCn1nc(C(=O)OCc2nnc(-c3ccccc3)o2)c2ccccc2c1=O	-5	/	1	/	/	/	/	/	/
C=CCn1c(SCc2nc3sc4c(c3c(=O)[nH]2)CCCC4)nc2ccccc2c1=O	1	-8	4	1	1	-8	/	/	/
CC(C)(C)c1ccc(S(=O)(=O)O/N=C2/CCCCC2c2ccc([N+](=O)[O-])cc2[N+](=O)[O-])cc1 (centres undefined)	4	35	3	2	4	38*	-28	2	/
CCOc1cccc2cc(-c3nnc(NCc4ccco4)s3)c(=O)oc12	3	97*	6	5	15	32*	-14	2	20
O=C(CN1CCN(S(=O)(=O)c2ccc(Cl)cc2)CC1)c1ccc(O)c(O)c1	22	/	71*	/	-2	70*	39*	0	/	UPR CHOP confirm=5
Oc1ccc(-c2csc(Nc3ccccn3)n2)cc1O	9	/	168*	/	-4	64*	47*	-4	/	UPR CHOP confirm=130*
Cc1cc(NC(=O)CSc2nnnn2C2CCCC2)no1	1	-13	-2	-2	-2	-8	/	/	/
Cc1ccc(SCCNS(=O)(=O)c2ccc(F)cc2)cc1	-1	97*	2	-4	-1	4	/	/	6
CC1=NNC(=O)/C1=C\c1cn(-c2ccccc2)nc1-c1ccc(F)cc1	/	106*	/	2	6	39*	64*	0	119*
COc1ccc(C(=O)NC(=S)NC(C)(C)C)cc1Br	3	106*	2	-6	3	-11	/	/	-16
Cc1ccc2sc(NNC(=O)C3=COCCO3)nc2c1C	-2	8	3	0	6	32*	21	-1	/
CCc1noc(C)c1C(=O)OCC(=O)N(C)c1c(N)n(Cc2ccccc2)c(=O)[nH]c1=O	0	/	2	/	/	/	/	/	/
CC1CCN(S(=O)(=O)c2cc3c4c(c2)C(C)C(=O)N4CCC3)CC1 (centres undefined)	1	/	0	/	5	-2	/	/	/
NC(=O)c1ccc(C(F)(F)F)n(Cc2c(Cl)cccc2Cl)c1=O	0	102*	-1	-4	-2	1	/	/	112*
SMILES	UPR XBP1 act	CHOP inhibitor	UPR CHOP act	p97 ATPase inh	HCV NS3 hel inh	PfM18AAP inh-1	PfM18AAP inh-2	CTSL1 confirm	CHOP confirm	others
COc1ccc(Cl)cc1C(=O)NNC(=O)c1cc2ccccc2o1	0	/	0	/	/	/	/	/	/
COc1ccccc1NC(=O)CN1CCN(CC(=O)Nc2ccc(Cl)c(C(F)(F)F)c2)CC1	/	34	/	-1	-14	3	/	/	/
COc1cc(/C=N/Nc2nc(C)cc(=O)[nH]2)cc(OC)c1O	3	/	3	/	2	42*	17	0	/
O=C(/C=C/Nc1ccc(S(=O)(=O)Nc2ncccn2)cc1)c1cccs1	0	15	1	12	3	0	/	/	/
CC1=C(C)/C(=N\OC(=O)/C=C/c2ccccc2)C=CC1=O	-9	104*	2	-7	8	-1	/	/	-143
CC(C)C1COC(c2cccn2Cc2ccccc2Cl)=N1 (centres undefined)	-3	4	-2	-2	5	-10	/	/	/
CC(C)n1cnc2c(NCc3ccccc3)cc(N[C@H](C)CO)cc21	-6	/	-1	/	/	/	/	/	/
Cc1cc(N/N=C/c2ccc(O)c(C)c2O)nc(-c2ccccc2O)n1	/	107*	/	6	-7	44*	38*	4	28
O=C(Cc1cccs1)N1CCN(S(=O)(=O)c2ccc(F)c(F)c2)CC1	2	/	-1	/	/	/	/	/	/
O=C(Cc1ccccc1)Nc1nccs1	0	/	-1	/	9	-7	/	/	/
Cc1oc2c(O)c(O)ccc2c(=O)c1-c1cnn(-c2ccccc2)c1	6	-59	114*	4	21	32*	27	-2	/	UPR CHOP confirm=14
O=C(NNC(=O)c1ccc2c(=O)n3c(nc2c1)CCC3)c1cccc(Cl)c1	-3	/	1	/	/	/	/	/	/
Clc1ccc(NCn2cncn2)nc1	-3	-1	-1	8	6	78*	63*	4	/
O=C(N/N=C/C=C/c1ccccc1)NC1CCCCC1	0	101*	1	-1	-5	9	/	/	20
CCN1/C(=C/C(C)=C/c2sc3ccccc3[n+]2CC)Sc2ccccc21	-11	110*	-9	-10	2	44*	-35	-5	141*
O=C(COC(=O)c1n[nH]c2ccccc12)NCCc1ccccc1	-1	/	-1	/	/	/	/	/	/

Screening results: PubChem, several laboratories
